Data on 17 compounds can be found in ChEMBL document CHEMBL4732074, “Design and synthesis of novel fluorescently labeled analogs of vemurafenib targeting MKK4” (Eur J Med Chem, 2021).

Sequence of Serine/threonine-protein kinase B-raf (Homo sapiens) (P15056 whole entry): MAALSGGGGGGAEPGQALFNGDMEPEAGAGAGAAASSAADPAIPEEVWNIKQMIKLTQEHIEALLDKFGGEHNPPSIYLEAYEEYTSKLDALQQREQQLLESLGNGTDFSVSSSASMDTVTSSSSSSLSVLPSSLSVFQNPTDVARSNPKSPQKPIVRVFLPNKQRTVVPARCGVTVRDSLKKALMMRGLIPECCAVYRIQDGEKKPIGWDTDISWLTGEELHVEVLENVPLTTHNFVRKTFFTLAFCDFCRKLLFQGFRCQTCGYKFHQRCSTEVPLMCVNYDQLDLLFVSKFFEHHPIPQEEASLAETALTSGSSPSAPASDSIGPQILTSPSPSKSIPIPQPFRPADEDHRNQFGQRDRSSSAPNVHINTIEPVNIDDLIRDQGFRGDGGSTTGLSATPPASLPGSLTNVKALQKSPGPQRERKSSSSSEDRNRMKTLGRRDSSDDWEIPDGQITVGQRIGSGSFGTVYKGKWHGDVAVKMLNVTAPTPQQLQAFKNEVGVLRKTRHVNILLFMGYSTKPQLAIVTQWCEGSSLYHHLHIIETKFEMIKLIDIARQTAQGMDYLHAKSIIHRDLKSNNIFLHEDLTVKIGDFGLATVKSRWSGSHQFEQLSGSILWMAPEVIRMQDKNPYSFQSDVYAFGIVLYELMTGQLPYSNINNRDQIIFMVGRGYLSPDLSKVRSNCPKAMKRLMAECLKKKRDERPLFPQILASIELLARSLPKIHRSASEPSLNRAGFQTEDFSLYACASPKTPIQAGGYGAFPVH

One experiment deals with T1, Dual specificity mitogen-activated protein kinase kinase 4 (Homo sapiens) (UniProt P45985).
T1 sequence (whole entry): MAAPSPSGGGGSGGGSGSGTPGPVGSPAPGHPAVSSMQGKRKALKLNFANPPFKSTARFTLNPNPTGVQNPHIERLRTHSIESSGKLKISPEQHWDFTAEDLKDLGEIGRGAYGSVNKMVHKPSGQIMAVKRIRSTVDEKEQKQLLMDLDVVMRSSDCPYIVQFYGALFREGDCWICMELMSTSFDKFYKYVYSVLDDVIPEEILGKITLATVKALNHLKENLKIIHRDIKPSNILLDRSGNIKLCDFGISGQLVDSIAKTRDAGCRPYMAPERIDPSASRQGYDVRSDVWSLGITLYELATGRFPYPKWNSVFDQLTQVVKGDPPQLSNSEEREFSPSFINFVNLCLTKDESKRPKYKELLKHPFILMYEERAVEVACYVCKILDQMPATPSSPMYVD
As to the kind of experiment: Inhibition of wild-type human partial length MKK4 (S84 to D399 residues) expressed in mammalian expression system assessed as residual activity at 100 nM by KINOMEscan method relative to control. The method, boiled down: (§1)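 DiscoverX KINOMEscan binding assay: the compound at 100 nM competes with an immobilised ligand for kinase binding. Read-out is POC (percentage of control), where lower values mean stronger binding.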
Regarding `CCCS(=O)(=O)Nc1ccc(F)c(C(=O)c2c[nH]c3ncc(-c4ccc(NC(=O)CNC(=O)c5ccc(-c6c7ccc(=[N+](C)C)cc-7oc7cc(N(C)C)ccc67)c(C(=O)[O-])c5)nc4)cc23)c1F`, the Activity turned out to be 8.4%. On the same count and under the same terms, the result for `CCCS(=O)(=O)Nc1ccc(F)c(C(=O)c2ccc3[nH]c4ncc(-c5ccc(C(=O)NCCCCNC(=O)c6ccc(-c7c8ccc(=[N+](C)C)cc-8oc8cc(N(C)C)ccc78)c(C(=O)[O-])c6)cc5)cc4c3c2)c1F` reads 4.3%; that for `CCCS(=O)(=O)Nc1ccc(F)c(C(=O)c2ccc3[nH]c4ncc(-c5ccc(C(=O)NCCCCCCNC(=O)c6ccc(-c7c8ccc(=[N+](C)C)cc-8oc8cc(N(C)C)ccc78)c(C(=O)[O-])c6)cc5)cc4c3c2)c1F`, 6.6%; that for `CCCS(=O)(=O)Nc1ccc(F)c(C(=O)c2ccc3[nH]c4ncc(-c5ccc(C(=O)NCCCCNC(=O)c6ccc(-c7c8ccc(=[N+](C)C)cc-8oc8cc(N(C)C)ccc78)c(C(=O)[O-])c6)nc5)cc4c3c2)c1F`, 1.3%.

`CCCS(=O)(=O)Nc1ccc(F)c(C(=O)c2ccc3[nH]c4ncc(-c5ccc(C(=O)NCCCCCNC(=O)c6ccc(-c7c8ccc(=[N+](C)C)cc-8oc8cc(N(C)C)ccc78)c(C(=O)[O-])c6)cc5)cc4c3c2)c1F`: the Activity was 32%. Still for that read-out and setting: the result for `CCCS(=O)(=O)Nc1ccc(F)c(C(=O)c2c[nH]c3ncccc23)c1F` reads 14%. Same read-out and setting: the result for `CCCS(=O)(=O)Nc1ccc(F)c(C(=O)c2ccc3[nH]c4ncc(-c5ccc(C(=O)NCCCNC(=O)c6ccc(-c7c8ccc(=[N+](C)C)cc-8oc8cc(N(C)C)ccc78)c(C(=O)[O-])c6)cc5)cc4c3c2)c1F` reads 13%; that for `CCCS(=O)(=O)Nc1ccc(F)c(C(=O)c2ccc3[nH]c4ncc(-c5cnc(C(=O)NCCCCNC(=O)c6ccc(-c7c8ccc(=[N+](C)C)cc-8oc8cc(N(C)C)ccc78)c(C(=O)[O-])c6)nc5)cc4c3c2)c1F`, 9.3%.

Turning to `CCCS(=O)(=O)Nc1ccc(F)c(C(=O)c2ccc3[nH]c4ncc(-c5ccc(NC(=O)CNC(=O)c6ccc(-c7c8ccc(=[N+](C)C)cc-8oc8cc(N(C)C)ccc78)c(C(=O)[O-])c6)cc5)cc4c3c2)c1F`, the Activity was 13%. On the same count and under the same terms, next, `CCCS(=O)(=O)Nc1ccc(F)c(C(=O)c2ccc3[nH]c4ncc(-c5ccc(C(=O)NCCNC(=O)c6ccc(-c7c8ccc(=[N+](C)C)cc-8oc8cc(N(C)C)ccc78)c(C(=O)[O-])c6)cc5)cc4c3c2)c1F`: 19%; `CN(C)c1ccc2c(-c3ccc(C(=O)NCCCCC(=O)Nc4ccc(-c5cnc6[nH]cc(C(=O)c7c(F)ccc(NS(=O)(=O)Cc8ccccc8)c7F)c6c5)cn4)cc3C(=O)[O-])c3ccc(=[N+](C)C)cc-3oc2c1`: 13%; `CCCS(=O)(=O)Nc1ccc(F)c(C(=O)c2c[nH]c3ncc(-c4ccc(NC(=O)CNC(=O)c5ccc(-c6c7ccc(=[N+](C)C)cc-7oc7cc(N(C)C)ccc67)c(C(=O)[O-])c5)cc4)cc23)c1F`: 11%. The same measure, in the same setting: the result for `CCCS(=O)(=O)Nc1ccc(F)c(C(=O)c2ccc3[nH]c4ncc(-c5ccc(C(=O)NCCCNC(=O)c6ccc(-c7c8ccc(=[N+](C)C)cc-8oc8cc(N(C)C)ccc78)c(C(=O)[O-])c6)nc5)cc4c3c2)c1F` reads 4.5%; that for `CCCS(=O)(=O)Nc1ccc(F)c(C(=O)c2c[nH]c3ncc(-c4ccc(NC(=O)CNC(=O)OC(C)(C)C)cc4)cc23)c1F`, 9.2%; that for `CCCS(=O)(=O)Nc1ccc(F)c(C(=O)c2ccc3[nH]c4ncc(-c5ccc(C(=O)NCCCCCCNC(=O)c6ccc(-c7c8ccc(=[N+](C)C)cc-8oc8cc(N(C)C)ccc78)c(C(=O)[O-])c6)nc5)cc4c3c2)c1F`, 4.8%.

On to `CN(C)c1ccc2c(-c3ccc(C(=O)NCC(=O)Nc4ccc(-c5cnc6[nH]cc(C(=O)c7c(F)ccc(NS(=O)(=O)Cc8ccccc8)c7F)c6c5)cn4)cc3C(=O)[O-])c3ccc(=[N+](C)C)cc-3oc2c1`, for which the Activity is 6.6%.

As to `CCCS(=O)(=O)Nc1ccc(F)c(C(=O)c2c[nH]c3ncc(-c4ccc(NC(=O)CCCCNC(=O)c5ccc(-c6c7ccc(=[N+](C)C)cc-7oc7cc(N(C)C)ccc67)c(C(=O)[O-])c5)nc4)cc23)c1F`, the Activity stood at 57%.

Another experiment deals with T1, Dual specificity mitogen-activated protein kinase kinase 4 (Homo sapiens). As to the kind of experiment: Inhibition of wild-type human partial length MKK4 (S84 to D399 residues) expressed in mammalian expression system assessed as residual activity at 30 nM by KINOMEscan method relative to control. The method, boiled down: (§2)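 KINOMEscan competition binding against an immobilised ligand, run at the lower compound concentrations named in each line. Binding is reported as percentage of control (POC), with low POC indicating high affinity.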
In the case of `CCCS(=O)(=O)Nc1ccc(F)c(C(=O)c2ccc3[nH]c4ncc(-c5ccc(C(=O)NCCCCNC(=O)c6ccc(-c7c8ccc(=[N+](C)C)cc-8oc8cc(N(C)C)ccc78)c(C(=O)[O-])c6)nc5)cc4c3c2)c1F`, the Activity was 4.1%.

A further experiment shares this target. Kind of experiment: Inhibition of wild-type human partial length MKK4 (S84 to D399 residues) expressed in mammalian expression system assessed as residual activity at 10 nM by KINOMEscan method relative to control. An outline of the steps: as §2
For `CCCS(=O)(=O)Nc1ccc(F)c(C(=O)c2ccc3[nH]c4ncc(-c5ccc(C(=O)NCCCCNC(=O)c6ccc(-c7c8ccc(=[N+](C)C)cc-8oc8cc(N(C)C)ccc78)c(C(=O)[O-])c6)nc5)cc4c3c2)c1F`, the Activity stood at 18%.

The target of the next experiment is Serine/threonine-protein kinase B-raf (Homo sapiens) (UniProt P15056). As to the kind of experiment: Inhibition of BRAF (unknown origin) assessed as assessed as residual activity relative to control. An outline of the steps:
as §1
With `CCCS(=O)(=O)Nc1ccc(F)c(C(=O)c2ccc3[nH]c4ncc(-c5ccc(C(=O)NCCCCNC(=O)c6ccc(-c7c8ccc(=[N+](C)C)cc-8oc8cc(N(C)C)ccc78)c(C(=O)[O-])c6)nc5)cc4c3c2)c1F`, the Activity stood at 92%.
